Test results taken from ChEMBL document CHEMBL3352191, “Synthesis of sulfonamides with effective inhibitory action against Porphyromonas gingivalis γ-carbonic anhydrase” (Bioorg Med Chem Lett, 2014).

Test: Inhibition of Porphyromonas gingivalis gamma-carbonic anhydrase expressed in Escherichia coli preincubated for 15 mins by stopped flow CO2 hydration assay
Procedure, shortened: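 CO2 hydration followed by stopped-flow with phenol red (0.2 mM) read at 557 nm. Buffer was 20 mM Hepes pH 7.4 with 20 mM NaBF4 for ionic strength, and CO2 was 1.7–17 mM. Initial rates came from ≥6 traces of the first 5–10% of reaction over 10–100 s, with uncatalyzed rate subtracted. Inhibitor was diluted in water from 10 mM stock and preincubated with enzyme 15 min at rt. KI came from nonlinear least squares plus Cheng–Prusoff, mean of ≥3 determinations.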

Row | Structure (SMILES) | Ki
1 | CC(C)(C)OC(=O)NCCCC(=O)Nc1ccc(S(N)(=O)=O)cc1 | 56 nM
2 | CC(C)(C)OC(=O)NCCCC(=O)Nc1cccc(S(N)(=O)=O)c1 | 1240 nM
3 | CC(=O)NC(CCCCN)C(=O)NCCc1ccc(S(N)(=O)=O)cc1 (stereo not given) | 70.5 nM
4 | CC(C)(C)OC(=O)NCCCC(=O)NCc1ccc(S(N)(=O)=O)cc1 | 490 nM
5 | CC(C)(C)OC(=O)/N=C(\NCCCC(=O)NCCc1ccc(S(N)(=O)=O)cc1)NC(=O)OC(C)(C)C | 90.6 nM
6 | N=C(N)NCCCC(=O)NCc1ccc(S(N)(=O)=O)cc1 | 887 nM
7 | CC(=O)NC(CCCCNC(=N)N)C(=O)NCCc1ccc(S(N)(=O)=O)cc1 (stereo not given) | 370 nM
8 | CC(C)(C)OC(=O)NCCCC(=O)NCCc1ccc(S(N)(=O)=O)cc1 | 233 nM
9 | CC(=O)NC(CCCCNC(=N)N)C(=O)NCc1ccc(S(N)(=O)=O)cc1 (stereo not given) | 80.7 nM
10 | N=C(N)NCCCC(=O)NCCc1ccc(S(N)(=O)=O)cc1 | 40.1 nM
11 | CC(=O)NC(CCCCNC(=O)OC(C)(C)C)C(=O)NCc1ccc(S(N)(=O)=O)cc1 (stereo not given) | 89 nM
12 | CC(=O)NC(CCCCN/C(=N/C(=O)OC(C)(C)C)NC(=O)OC(C)(C)C)C(=O)NCCc1ccc(S(N)(=O)=O)cc1 (stereo not given) | 60.8 nM
13 | CC(=O)NC(CCCCN)C(=O)NCc1ccc(S(N)(=O)=O)cc1 (stereo not given) | 74.1 nM
14 | COC(=O)C(CCCCNC(=O)OCc1ccccc1)NC(=O)c1ccc(S(N)(=O)=O)cc1 (stereo not given) | 85.4 nM
15 | CC(=O)NC(CCCCNC(=O)OC(C)(C)C)C(=O)Nc1cccc(S(N)(=O)=O)c1 (stereo not given) | 54.2 nM
16 | NCCCC(=O)NCCc1ccc(S(N)(=O)=O)cc1 | 65.9 nM
17 | NCCCC(=O)NCc1ccc(S(N)(=O)=O)cc1 | 42.7 nM
18 | CC(C)(C)OC(=O)/N=C(\NCCCC(=O)NCc1ccc(S(N)(=O)=O)cc1)NC(=O)OC(C)(C)C | 74 nM
19 | CC(=O)NC(CCCCN/C(=N/C(=O)OC(C)(C)C)NC(=O)OC(C)(C)C)C(=O)NCc1ccc(S(N)(=O)=O)cc1 (stereo not given) | 77.6 nM
20 | CC(=O)NC(CCCCNC(=O)OC(C)(C)C)C(=O)NCCc1ccc(S(N)(=O)=O)cc1 (stereo not given) | 312 nM
